hIAP act = human IAP activation; purified human IAP, CDP-Star luminescence, 30 min; stronger effect = higher value; 1 = vehicle-only enzyme, 0 = enzyme-free background; activation factor at 10 µM; AID 2524; 0.16% of 330,000 active;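 active means activation factor of the enzyme at least 2-fold when tested at 20 µM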
Target sequence (P09923 whole entry, looked up): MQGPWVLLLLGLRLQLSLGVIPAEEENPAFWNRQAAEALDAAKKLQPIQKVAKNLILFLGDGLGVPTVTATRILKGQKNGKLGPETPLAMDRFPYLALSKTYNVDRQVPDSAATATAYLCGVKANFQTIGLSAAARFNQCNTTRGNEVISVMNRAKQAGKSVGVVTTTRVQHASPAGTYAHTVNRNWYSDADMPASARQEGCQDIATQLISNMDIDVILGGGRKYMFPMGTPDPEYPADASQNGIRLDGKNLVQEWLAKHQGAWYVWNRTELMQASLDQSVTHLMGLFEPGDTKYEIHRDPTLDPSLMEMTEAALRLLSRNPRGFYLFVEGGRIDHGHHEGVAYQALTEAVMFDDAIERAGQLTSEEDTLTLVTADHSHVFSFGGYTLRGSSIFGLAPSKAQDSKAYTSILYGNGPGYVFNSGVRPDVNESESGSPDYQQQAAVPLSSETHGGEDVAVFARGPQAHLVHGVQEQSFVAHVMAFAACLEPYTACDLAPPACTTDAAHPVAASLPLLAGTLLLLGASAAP
mIAP act = increases mouse intestinal alkaline phosphatase activity | muIAP, CDP-Star luminescence, 30 min; stronger effect = higher value; 1 = vehicle-only enzyme signal, 0 = enzyme-free wells | activation factor at 10 µM | 0.24% of 330,000 active;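 active means activation factor of at least 2 at 20 µM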
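Assay system: mouse IAP enzyme / Compound: DMSO-dissolved test compounds / Timing: 30 min, room temperature / Measured by: luminescence from enzymatic CDP-Star hydrolysis / Control set: DMSO-only wells, enzyme-free buffer wells as negative control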
bIAP activator = increases bovine intestinal alkaline phosphatase activity. purified bovine IAP, CDP-star luminescence, 30 min; stronger effect = higher value; fold of DMSO-control signal, blank-subtracted. activation factor at 20 µM. 0.17% of 200,000 active. AID 1016;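 active means activation factor of 2 or more at 20 µM, a signal rise over negative controls twice the positive control's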
hIAP inh = human IAP inhibition. P09923. purified IAP, CDP-Star luminescence, 30 min. inhibition, % at 10 µM. 0.12% of 330,000 active. AID 2544;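 active means inhibition reaching a set limit with compound at 10 µM in the primary screen, cut at about 35% in these data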;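 further: plate controls were DMSO wells with enzyme for no effect and no-enzyme buffer wells for full effect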
bIAP inhibitor = blocks bovine intestinal alkaline phosphatase activity | purified bovine IAP, CDP-star luminescence, 30 min | inhibition, % at 20 µM | 190,000 tested, under 10 active | AID 1019;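 active means over 50% inhibition of intestinal alkaline phosphatase at 20 µM in the single-dose screen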
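Assay system – bovine IAP enzyme · Quantity – bovine IAP at 1/65,000,000 final dilution · Detection – CDP-star luminescence signal · Times – 30 min reaction at room temperature · Also added – CDP-star substrate at 30 µM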
mIAP inh = blocks mouse intestinal alkaline phosphatase; purified mouse IAP, CDP-Star luminescence, 30 min; inhibition, % at 10 µM; 0.2% of 330,000 active; AID 2806;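 active means inhibition of at least 40% at 10 µM in the primary screen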;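 further: plate controls were DMSO with enzyme for no effect and no enzyme wells for full effect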
mIAP inh conf = mouse IAP inhibition confirmation | 4.7% of 11,000 active | shares compounds with mIAP inh | purified mouse IAP, CDP-Star luminescence, 30 min | inhibition, % at 10 µM;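 active means inhibition of at least 40% at 10 µM in either of the two replicates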;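 further: plate controls were DMSO wells with enzyme for no effect and buffer wells lacking enzyme for full effect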
Starred values were filed as active, the others as inactive; i = inactive; . = no result shown. Only some compounds are listed: those with a hit (about 0.77% of all), similar ones and a draw of the others.

SMILES | hIAP act | mIAP act | bIAP activator | hIAP inh | bIAP inhibitor | mIAP inh | mIAP inh conf
COc1ccc(OC)c(S(=O)(=O)Nc2ccc(O)c(Sc3ncn[nH]3)c2)c1 | 0.833 | 0.503 | 0.9 | 16.7 | 13.3 | 49.7* | 51.9*
NS(=O)(=O)c1cc(C(=O)NC2CCSc3ccccc32)ccc1Cl (stereo unspecified) | 0.906 | 0.285 | . | 9.4 | . | 71.5* | 84.0*
COc1cc(NC(=O)C(C)N2CCN(C(=O)C3CC3)CC2)cc(OC)c1 (stereo unspecified) | 0.871 | 1.12 | . | 12.9 | . | -11.7 | .
C[C@@H]1CN([C@@H](C)CO)C(=O)Cc2cc(NS(=O)(=O)c3ccccc3)ccc2O[C@H]1CN(C)S(C)(=O)=O | 1.1 | 1.02 | . | -10.3 | . | -2.0 | .
Cc1ccc(C)c(NC(=S)NCc2ccccc2)c1 | 0.921 | 0.99 | . | 7.9 | . | 1.0 | .
Cc1ccc(S(=O)(=O)NCC(=O)OCC(=O)NCc2ccc3c(c2)OCO3)cc1 | 1.15 | 1.03 | . | -15.4 | . | -2.8 | .
C#CCOCCOCCOCCNc1nc(N2CCN(C(=O)CCCCCCCCCCNC(=O)[C@H]([C@@H](C)CC)n3cc(CCCCN=C(N)N)nn3)CC2)nc(N2CCN(C(=O)CCCCCCCCCCNC(=O)[C@H](CO)n3cc(CCCCCN)nn3)CC2)n1 | 1.38 | 6.36* | . | -38.0 | . | i | i
CC(O)c1cccc(NC(=O)CCC(=O)O)c1 (stereo unspecified) | 0.836 | 1.09 | 0.9 | 16.4 | 10.3 | -9.3 | .
CCN(C(=O)C(C)N1C(=O)/C(=C/c2ccco2)SC1=S)C1CCS(=O)(=O)C1 (stereo unspecified) | 0.997 | 0.491 | . | 0.3 | . | 50.9* | 69.8*
Cc1ccnc2nc(C(=O)OCC(=O)N(Cc3ccccc3)C(C)(C)C)nn12 | 1.19 | 1.02 | . | -18.9 | . | -2.0 | .
Cc1ccc(N(CC(=O)NC2CCCC2)C(=O)c2nsc(Cl)c2Cl)cc1 | 0.789 | 0.976 | . | 21.1 | . | 2.4 | .
CC(NC(=S)NCc1ccc(F)cc1)C12CC3CC(CC(C3)C1)C2 (stereo unspecified) | 1.26 | 4.08* | 0.9 | -25.7 | 8.3 | -308.0 | -319.1
O=C(Nc1cccc(Cl)c1)NC1CC2CCC1C2 (stereo unspecified) | 1.11 | 3.2* | . | -10.6 | . | -219.7 | -163.6
CCN(CC(=O)Nc1c(F)cccc1F)C(=O)CCNC(=O)c1ccc([N+](=O)[O-])cc1 | 0.94 | 1.04 | . | 6.0 | . | -4.5 | .
COc1ccc(C(=O)N2CCN(C(=O)CC(C)C)CC2)cc1OC | 1.08 | 0.958 | 1 | -8.3 | -0.1 | 4.2 | .
O=C(CCl)Nc1c2c(nn1-c1ccccc1)CSC2 | 1.06 | 0.963 | . | -5.6 | . | 3.7 | .
O=C(CCCN1C(=O)/C(=C\c2ccccc2)SC1=S)Nc1ccc(O)cc1C(=O)O | 1.03 | 1 | . | -3.5 | . | -0.4 | .
O=C(NC1CCCC1)C(c1ccc(F)cc1)N(Cc1ccc(F)cc1)C(=O)c1ccn[nH]1 (stereo unspecified) | 1.76 | 2.2* | 2.4* | -75.7 | -142.1 | -119.8 | -104.7
COCCNC(=O)C(c1cccc(OC)c1)N(Cc1cccs1)C(=O)Cn1nnc2ccccc21 (stereo unspecified) | 0.918 | 1.02 | 0.9 | 8.2 | 8.6 | -2.4 | .
COc1ccc(Br)cc1/C=N/N1C(=O)CSC1=S | 1.08 | 0.809 | . | -7.6 | . | 19.1 | .
COc1cccc(NC(=O)NC2CCCc3ccccc32)c1 (stereo unspecified) | 0.997 | 2.84* | 1.1 | 0.3 | -9.3 | -183.9 | -174.0
Cc1ccc(S(=O)(=O)N2CCC(C(=O)Nc3ccc(S(=O)(=O)N4CCCC4)cc3)CC2)cc1C | 0.918 | 2.15* | . | 8.2 | . | -115.1 | -121.7
COc1ccccc1C(=O)Nc1ccnn1C1CCN(CCCc2ccccc2)CC1 | 1.1 | 1 | . | -10.2 | . | -0.2 | .
COc1cc(C(=O)NNC(=O)COc2ccccc2Cl)ccc1OCC(=O)N1CCOCC1 | 1.02 | 0.928 | . | -1.9 | . | 7.2 | .

Screening results deposited in PubChem BioAssay by Sanford-Burnham Center for Chemical Genomics.
